# A selection: hits, their analogues and other compounds. The true share with any hit is near 1%.
# NALP1 inh: NALP1 inhibition | S. cerevisiae NALP1/ASC/caspase-1 growth, X-gal OD620, 72 h | inhibition, % at 10 µM | hit rate 0.61% among 280,000; in the data active = inhibition mostly above about 24%, no sharp cut-off; inactive = mostly below about 32%
# T cell modulator: modulates CD8 T cell binding to vesicles. 2C CD8+ T cell-vesicle binding, flow cytometry; active compounds read low. response (vesicle binding), % at 7 µM. hit rate 0.068% among 330,000;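 active = response, share of CD8 T cells binding vesicles, and their 90th percentile fluorescence all below set limits, cut at about 80% in these data, passing the limit was not always enough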;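 also: values below 100% mean blocked vesicle binding to the CD8+ T cells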
#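 Read-out – percent CD8+ FL2 mean versus row control · System – murine 2C transgenic CD8+ T lymphocytes · Times – 1.5 h cell–vesicle binding at 37 °C, then 20 min icy labelling · Control set – naked vesicles low, QL9 vesicles with vehicle high · Detection – cytometric PE anti-B7-1 and Alexa647 anti-CD8 signals after 1% paraformaldehyde fixation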
# Bfl-1 A1 inh: inhibitors of the anti-apoptotic protein A1, read as caspase activation; MEF A1-2A-BIM cells, Caspase-Glo 3/7 luminescence, 3 h; percent of clofoctol response, vehicle zero; caspase activation, % (concentration not given with the values); hit rate 0.066% among 330,000; AID 2462;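 active = over half of replicate activation scores above 10%, or exactly half above 10 with the replicate mean above 10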
# NALP3 yeast inh: blocks the NALP3 inflammasome reconstituted in yeast; Yeast reconstituted NLRP3/ASC/caspase-1, beta-gal luminescence, 24 h; inhibition, % at 10 µM; hit rate 0.39% among 330,000; AID 2825;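 active = inhibition of 50% or more; inactive = inhibition below 50%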;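 also: plate controls were induced DMSO wells for no effect and uninduced yeast grown without galactose for full effect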
# NALP3 yeast conf: confirmation of NALP3 inhibitors in yeast | shares compounds with NALP3 yeast inh | hit rate 81% among 1,300 | inhibition, % at 10 µM | yeast expressing human NALP3, luminescence; in the data active = inhibition above about 48%
# Casp1-ASC yeast: counter-screen for NALP3 inhibitors: yeast caspase-1-ASC | shares compounds with NALP3 yeast inh | yeast expressing Caspase-1-ASC, luminescence counter screen | inhibition, % at 10 µM | hit rate 66% among 1,000 | AID 488784
# NALP3 retest: yeast NALP3 inhibition, confirmed on retest. shares compounds with NALP3 yeast inh. yeast expressing human NALP3, luminescence read-out. inhibition, % at 10 µM. hit rate 53% among 1,000
# Starred values were filed as active, the others as inactive; i = inactive; · = no result shown. Rule as the data show it, unless noted: active = inhibition above about 50%; inactive = the rest.
SMILES,NALP1 inh,T cell modulator,Bfl-1 A1 inh,NALP3 yeast inh,NALP3 yeast conf,Casp1-ASC yeast,NALP3 retest
COc1ccc(OC)c(C2=NS(=O)(=O)N(C)C(C(=O)Nc3ccc(F)cc3F)=C2)c1,2,191,0,9,·,·,·
COc1cc(NC(=O)C2CC(c3c(F)cccc3Cl)=NO2)c(OC)cc1Cl (stereo not given),15,409,0,25,·,·,·
N/C(=N\OC(=O)CC1CCCCC1)c1ccc(Cl)cc1,32*,410,0,26,·,·,·
CC(C)(C)Nc1ncnc2c1cnn2-c1ccccc1,·,240,-1,66*,74*,80*,73*
Cc1nnc(SCc2nc3ccccc3[nH]2)s1,-1,402,0,1,·,·,·
N=C1C(=O)OCC1c1ccccc1NC(=O)c1ccccc1 (stereo not given),15,144,0,-2,·,·,·
CCN(CC)C(=S)SCC(=O)c1ccc(Br)cc1,29,95,0,55*,64*,·,·
CCOC(=O)c1ccc(NC(=O)CC2Sc3ncnn3C2=O)cc1 (stereo not given),93*,558,-1,34,·,·,·
Cc1cc(OC(C)C(=O)N(Cc2ccco2)C2CCS(=O)(=O)C2)ccc1Cl (stereo not given),13,325,0,11,·,·,·
Cc1c(C(=O)Nc2ccccc2)cnn1-c1ccccc1,·,194,-5,48,·,·,·
Cc1ccc(NC(=O)CN(C)C(=O)CSc2nnc(C)s2)cc1,·,157,1,7,·,·,·
COc1ccc(C(=O)NCCC2=CCCCC2)cc1[N+](=O)[O-],35*,454,0,2,·,·,·
COc1ccc(C(=O)Nc2ccnn2C2CCN(Cc3ccccn3)CC2)cc1,2,324,0,12,·,·,·
CCN(CC)c1ccc2c(Cl)cc(=O)oc2c1,12,52*,2,58*,53*,59*,44
CNc1nc(N)c([N+](=O)[O-])c(Nc2cccc(F)c2)n1,8,244,1,75*,86*,78*,56*
CC(=O)Nc1ccc(O)c(-c2nc3ccccc3s2)c1,14,333,-2,56*,67*,·,·
O=C(C1=C(O)C(=O)N(CC2CCCO2)C1c1ccc(Cl)cc1Cl)c1ccco1 (stereo not given),14,192,0,3,·,·,·
On1onc2c3cc(-c4ccccc4)nc3ccc21,-1,405,0,51*,72*,·,·
CN1C(=O)c2cccc(NC(=O)Cc3ccccc3)c2C1=O,28,491,0,50*,50*,60*,36
N#Cc1nc(COc2cccc(Cl)c2)oc1N1CCCC1,23,503,0,51*,65*,55*,44
CC(Cc1ccccc1)(NC(=O)CN)c1ccccc1 (stereo not given),63*,784,-1,91*,96*,94*,93*
COc1ccc(N=C(C)C2=C(O)c3ccccc3C2=O)cc1,32,388,-5,50*,42,57*,36
CN(C)c1ccc(C(CNC(=O)c2ccco2)N2CCCC2)cc1 (stereo not given),6,246,0,4,·,·,·
Cc1ccc(C)c(NC(=O)c2cnn(-c3ccccc3)c2C)c1,33,257,-3,55*,66*,45,45
COc1cc(NC(=O)c2ccccc2F)ccc1NC(=O)c1cc2ccccc2o1,5,196,14*,28,·,·,·
SMILES,NALP1 inh,T cell modulator,Bfl-1 A1 inh,NALP3 yeast inh,NALP3 yeast conf,Casp1-ASC yeast,NALP3 retest
Cc1ccc(C)c(NC(=O)c2ccc(S(=O)(=O)C(F)F)cc2)c1,24,196,-1,53*,65*,46,43
COCC1CCN(Cc2cn[nH]c2-c2cc(OC)c(OC)c(OC)c2)CC1,-17,136,-1,-5,·,·,·
N#C/C(=N\Nc1ccc(Cl)cc1)C(=O)c1ccsc1,14,261,0,55*,35,·,·
COc1ccc(NC(=O)CSc2nc(N)cc(=O)[nH]2)cc1S(=O)(=O)N1CCCCC1,·,·,·,15,·,·,·
COc1cc(C(=O)NC(C)c2ccc(-n3ccnc3)cc2)cc(OC)c1C (stereo not given),18,156,0,6,·,·,·
CCOc1ccc(S(=O)(=O)N(C)c2ccc(OCC(=O)Nc3ccc4[nH]c(=O)[nH]c4c3)cc2)cc1,9,234,0,12,·,·,·
Cc1ccc(C(=O)N2CCN(c3ccccc3Cl)CC2)cc1[N+](=O)[O-],38*,426,0,11,·,·,·
N#C/C(=N\Nc1ccc(Cl)cc1)C(N)=S,·,i,-2,75*,90*,·,·
O=C(CN1CCN(Cc2ccc(F)cc2Cl)CC1)NCc1ccccc1,10,199,1,28,·,·,·
O=C(CSc1ccc(Br)cc1)Nc1ccccc1N1CCOCC1,8,382,0,19,·,·,·
COc1ccc(C(=O)CC(=O)C(=O)Nc2ccc(C)c(Cl)c2)cc1,24,330,-1,·,·,·,·
CSc1ccccc1C(=O)OCC(=O)Nc1cccnc1Cl,·,416,0,19,·,·,·
Cc1cc(C)c(S(=O)(=O)N2CCN(S(=O)(=O)N3CCOCC3)CC2)c(C)c1,15,272,1,20,·,·,·
CCN(Cc1ccccc1)C(=O)C1CCN(Cc2ccc(SC)cc2)CC1,6,164,1,16,·,·,·
O=C(/C=C/c1ccccc1)c1ccc2c(c1)OCO2,-18,327,-2,53*,40,42,34
CC(C)Cn1c(SCC(=O)N(C)c2c(N)n(Cc3ccccc3)c(=O)[nH]c2=O)nc2ccccc21,·,241,1,7,·,·,·
COc1ccc(S(=O)(=O)N2CCC(C(=O)Nc3nccs3)CC2)cc1,21,197,1,-3,·,·,·
O=C(CCNc1ccccc1)c1ccc2c(c1)OCO2,-8,528,-2,56*,64*,64*,46
Oc1cccc(-c2nc3ccccc3s2)c1,11,345,-8,73*,84*,82*,69*
COc1ccccc1Nc1ccc(NC(=O)c2cccc([N+](=O)[O-])c2C)cc1,5,195,1,20,·,·,·
COc1cccc(OC)c1C(=O)Nc1ccccc1Sc1ccccc1,·,i,1,18,·,·,·
Brc1ccc(-n2cnc(-c3ccccc3)c2)cc1,7,221,-5,52*,77*,36,51*
CCN(CC(=O)NCc1cccs1)c1ccc(S(=O)(=O)N2CCN(C)CC2)cn1,39*,41,0,17,·,·,·
O=P(O)(CCc1ccccn1)CN1CCOCC1,39*,130,0,5,·,·,·
CCc1cccc(NC(=O)Cn2c(=O)c3cccn3c3ccccc32)c1,17,208,-1,2,·,·,·
Cc1ccc(C)c(OCC(O)CN2CCC(Cc3ccccc3)CC2)c1 (stereo not given),18,192,0,27,·,·,·
O=C1/C(=C/c2ccccn2)SC(=S)N1c1ccc(O)cc1,·,488,0,70*,75*,56*,49
COC(=O)Cc1ccc(NC(=O)c2ccc(Br)o2)cc1,-4,66,-6,20,·,·,·
Cn1nccc1C(=O)Nc1ccc2c(c1)OCO2,4,212,-9,15,·,·,·

# Compound activity deposited in PubChem BioAssay by several laboratories.
